Active and inactive are the calls of the source. The rule behind the calls is not given here.
Experiments:
[1] = target: SRSF protein kinase 2 (Homo sapiens) (UniProt P78362); test: Inhibition of human SRPK2 (46 to end residues) using RSRSRSRSRSRSRSR as substrate measured after 40 mins in presence of [gamma33P]ATP by scintillation counting method
Procedure, shortened: (§1)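 Kinase panel of 422 kinases screened by Eurofins KinaseProfiler at a single test-compound concentration of 10 µM.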

[2] = target: Proto-oncogene tyrosine-protein kinase Src (Homo sapiens) (UniProt P12931); test: Inhibition of human Src (1 to 530 residues) using GGEEEEYFELVKKKK as substrate measured after 40 mins in presence of [gamma33P]ATP by scintillation counting method
[3] = Lipophilicity, log D of the compound at pH 7.4 by HPLC analysis; type: physicochemical; conditions: buffer
Homo sapiens [4] = species on record: Homo sapiens; test: Inhibition of recombinant human EphB2 A848S/ K918E mutant (560 to end residues) at 10 uM using KTFCGTPEYLAPEVRREPRILSEEEQEMFRDFDYIADWC as substrate measured after 40 mins in presence of [gamma33P]ATP by scintillation counting method
[5] = target: Cyclin-dependent kinase-like 4 (Homo sapiens) (UniProt Q5MAI5); test: Inhibition of human CDKL4 at 10 uM by radiometric method; procedure, shortened: as §1
[6] = target: Epidermal growth factor receptor (Homo sapiens) (UniProt P00533); test: Inhibition of recombinant human EGFR (696 to end residues) at 10 uM using poly(Glu, Tyr) 4:1 as substrate measured after 40 mins in presence of [gamma33P]ATP by scintillation counting method
[7] = tested on: Discoidin domain-containing receptor 2 (Homo sapiens), Q16832 [UNDEFINED MUTATION]; test: Inhibition of recombinant human DDR2 S642A mutant (467 to end residues) at 10 uM using KKSRGDYMTMQIG as substrate measured after 40 mins in presence of [gamma33P]ATP by scintillation counting method
[8] = tested on: Hepatocyte growth factor receptor (Homo sapiens), P08581 [D1228N]; test: Inhibition of recombinant human MET A1209G/V1290L/D1246N mutant (974 to end residues) at 10 uM using KKKGQEEEYVFIE as substrate measured after 40 mins in presence of [gamma33P]ATP by scintillation counting method
[9] = target: Tyrosine-protein kinase Fgr (Homo sapiens) (UniProt P09769); test: Inhibition of recombinant human FGR (2 to end residues) at 10 uM using poly(Glu, Tyr) 4:1 as substrate measured after 40 mins in presence of [gamma33P]ATP by scintillation counting method
[10] = target: Mitogen-activated protein kinase kinase kinase kinase 4 (Homo sapiens) (UniProt O95819); test: Inhibition of recombinant human MAP4K4 (1 to 328 residues) at 10 uM using RLGRDKYKTLRQIRQ as substrate measured after 40 mins in presence of [gamma33P]ATP by scintillation counting method
[11] = target: Serine/threonine-protein kinase 4 (Homo sapiens) (UniProt Q13043); test: Inhibition of recombinant full-length human MST1 at 10 uM using KKSRGDYMTMQIG as substrate measured after 40 mins in presence of [gamma33P]ATP by scintillation counting method
[12] = target: Serine/threonine-protein kinase DCLK3 (Homo sapiens) (UniProt Q9C098); test: Inhibition of recombinant human DCAMKL3 (345 to end residues) at 10 uM using KKLNRTLSFAEPG as substrate measured after 40 mins in presence of [gamma33P]ATP by scintillation counting method
[13] = target: ALK tyrosine kinase receptor (Homo sapiens) (UniProt Q9UM73); test: Inhibition of recombinant human ALK (1058 to end residues) at 10 uM using KKKSPGEYVNIEF as substrate measured after 40 mins in presence of [gamma33P]ATP by scintillation counting method
[14] = target: SRSF protein kinase 3 (Homo sapiens) (UniProt Q9UPE1); test: Inhibition of recombinant full-length human MSSK1 at 10 uM using ERMRPRKRQGSVRRRV as substrate measured after 40 mins in presence of [gamma33P]ATP by scintillation counting method
[15] = target: Serine/threonine-protein kinase B-raf (Homo sapiens) (UniProt P15056); test: Inhibition of recombinant human BRAF (416 to end residues) at 10 uM using myelin basic protein as substrate measured after 40 mins in presence of [gamma33P]ATP by scintillation counting method
[16] = target: Myosin-IIIb (Homo sapiens) (UniProt Q8WXR4); test: Inhibition of recombinant full-length human MYO3B (1 to 326 residues) at 10 uM using RLGRDKYKTLRQIRQ as substrate measured after 40 mins in presence of [gamma33P]ATP by scintillation counting method
[17] = target: Calcium/calmodulin-dependent protein kinase type IV (Homo sapiens) (UniProt Q16566); test: Inhibition of recombinant full-length human CaMK4 at 10 uM using calmodulin as substrate measured after 40 mins in presence of [gamma33P]ATP by scintillation counting method
[18] = target: Bromodomain and WD repeat-containing protein 1 (Homo sapiens) (UniProt Q9NSI6); test: Binding affinity to human partial length WDR9 bromodomain 2 (A1310 to E1430 residues) expressed in bacterial expression system at 1 uM by BROMOscan assay
Procedure, shortened: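 Outsourced competition-binding profiling (BROMOscan) at a single concentration of 1 µM against 32 recombinant bromodomains; binding expressed as percentage of control.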

[19] = target: Dual specificity tyrosine-phosphorylation-regulated kinase 2 (Homo sapiens) (UniProt Q92630); test: Inhibition of recombinant full-length human DYRK2 at 10 uM using casein as substrate measured after 40 mins in presence of [gamma33P]ATP by scintillation counting method
[20] = target: Mitogen-activated protein kinase kinase kinase 10 (Homo sapiens) (UniProt Q02779); test: Inhibition of recombinant human MLK2 (1 to 449 residues) at 10 uM using myelin basic protein as substrate measured after 40 mins in presence of [gamma33P]ATP by scintillation counting method
[21] = target: Tyrosine-protein kinase Lyn (Homo sapiens) (UniProt P07948); test: Inhibition of recombinant full-length human Lyn at 10 uM using poly(Glu, Tyr) 4:1 as substrate measured after 40 mins in presence of [gamma33P]ATP by scintillation counting method
[22] = target: Nucleosome-remodeling factor subunit BPTF (Homo sapiens, UniProt Q12830); test: Binding affinity to human N-terminal His-tagged FALZ by isothermal titration calorimetry
Procedure, shortened: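 Bromodomain (His-tag removed by TEV for PCAF and GCN5) in the syringe, ligand in the cell. One 0.4 μL injection, then 19 of 2 μL. Dilution heat subtracted; KD from an independent single-site binding model.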

Homo sapiens [23] = species on record: Homo sapiens; test: Inhibition of recombinant full-length human ATRIP/ATR M211T mutant at 10 uM using GST-cMyc-p53 as substrate measured after 40 mins by fluorescence assay
[24] = target: Insulin receptor (Homo sapiens) (UniProt P06213); test: Inhibition of recombinant human IR (1005 to 1310 residues) at 10 uM using KKSRGDYMTMQIG as substrate measured after 40 mins in presence of [gamma33P]ATP by scintillation counting method

Calcium/calmodulin-dependent protein kinase type IV (Homo sapiens), sequence (Q16566 whole entry, the tested form may be a part): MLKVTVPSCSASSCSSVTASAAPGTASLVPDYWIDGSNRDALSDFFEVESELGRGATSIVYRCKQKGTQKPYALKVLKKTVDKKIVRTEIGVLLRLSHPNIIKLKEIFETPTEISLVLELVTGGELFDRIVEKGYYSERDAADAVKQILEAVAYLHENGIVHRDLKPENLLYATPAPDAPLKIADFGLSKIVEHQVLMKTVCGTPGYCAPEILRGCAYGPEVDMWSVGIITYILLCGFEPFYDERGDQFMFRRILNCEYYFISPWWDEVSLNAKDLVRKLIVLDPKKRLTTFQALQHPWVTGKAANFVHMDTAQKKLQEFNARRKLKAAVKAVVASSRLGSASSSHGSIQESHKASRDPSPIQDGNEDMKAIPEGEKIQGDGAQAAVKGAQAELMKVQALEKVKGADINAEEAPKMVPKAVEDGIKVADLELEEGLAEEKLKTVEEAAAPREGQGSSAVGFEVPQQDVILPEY
Mitogen-activated protein kinase kinase kinase kinase 4 (Homo sapiens), sequence (O95819 2-1239 limits assumed): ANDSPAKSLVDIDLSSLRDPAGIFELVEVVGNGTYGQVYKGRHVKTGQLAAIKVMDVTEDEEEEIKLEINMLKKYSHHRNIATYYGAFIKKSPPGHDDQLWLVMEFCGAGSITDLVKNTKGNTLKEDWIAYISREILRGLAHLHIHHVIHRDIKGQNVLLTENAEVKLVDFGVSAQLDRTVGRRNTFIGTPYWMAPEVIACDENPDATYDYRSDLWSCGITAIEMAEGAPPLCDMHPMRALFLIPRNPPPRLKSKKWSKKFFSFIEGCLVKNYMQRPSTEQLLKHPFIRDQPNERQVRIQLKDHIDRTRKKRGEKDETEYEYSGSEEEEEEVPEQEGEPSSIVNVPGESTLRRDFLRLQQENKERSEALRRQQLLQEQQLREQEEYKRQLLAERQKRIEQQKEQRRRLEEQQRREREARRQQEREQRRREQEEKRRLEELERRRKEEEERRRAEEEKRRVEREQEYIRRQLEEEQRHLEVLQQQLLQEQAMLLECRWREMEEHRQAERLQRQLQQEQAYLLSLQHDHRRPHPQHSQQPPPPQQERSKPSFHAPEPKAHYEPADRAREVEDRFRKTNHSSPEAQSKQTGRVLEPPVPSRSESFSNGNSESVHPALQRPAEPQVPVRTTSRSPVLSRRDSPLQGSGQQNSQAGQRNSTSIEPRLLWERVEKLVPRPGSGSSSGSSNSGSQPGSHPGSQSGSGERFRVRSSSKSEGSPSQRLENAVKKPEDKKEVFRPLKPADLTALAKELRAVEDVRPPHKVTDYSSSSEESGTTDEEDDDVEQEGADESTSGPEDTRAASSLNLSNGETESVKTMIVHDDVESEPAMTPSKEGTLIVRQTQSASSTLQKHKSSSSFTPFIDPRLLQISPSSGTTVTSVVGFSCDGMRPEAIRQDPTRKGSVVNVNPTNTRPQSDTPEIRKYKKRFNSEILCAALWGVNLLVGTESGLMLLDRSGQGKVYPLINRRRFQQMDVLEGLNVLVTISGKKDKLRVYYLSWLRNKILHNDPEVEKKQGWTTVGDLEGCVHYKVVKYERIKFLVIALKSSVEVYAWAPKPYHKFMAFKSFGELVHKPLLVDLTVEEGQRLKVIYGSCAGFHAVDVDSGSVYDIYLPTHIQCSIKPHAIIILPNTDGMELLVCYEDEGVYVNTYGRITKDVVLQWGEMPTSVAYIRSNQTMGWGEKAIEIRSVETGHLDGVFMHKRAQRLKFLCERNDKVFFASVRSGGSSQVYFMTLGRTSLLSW
Serine/threonine-protein kinase B-raf (Homo sapiens), sequence (P15056 whole entry, the tested form may be a part): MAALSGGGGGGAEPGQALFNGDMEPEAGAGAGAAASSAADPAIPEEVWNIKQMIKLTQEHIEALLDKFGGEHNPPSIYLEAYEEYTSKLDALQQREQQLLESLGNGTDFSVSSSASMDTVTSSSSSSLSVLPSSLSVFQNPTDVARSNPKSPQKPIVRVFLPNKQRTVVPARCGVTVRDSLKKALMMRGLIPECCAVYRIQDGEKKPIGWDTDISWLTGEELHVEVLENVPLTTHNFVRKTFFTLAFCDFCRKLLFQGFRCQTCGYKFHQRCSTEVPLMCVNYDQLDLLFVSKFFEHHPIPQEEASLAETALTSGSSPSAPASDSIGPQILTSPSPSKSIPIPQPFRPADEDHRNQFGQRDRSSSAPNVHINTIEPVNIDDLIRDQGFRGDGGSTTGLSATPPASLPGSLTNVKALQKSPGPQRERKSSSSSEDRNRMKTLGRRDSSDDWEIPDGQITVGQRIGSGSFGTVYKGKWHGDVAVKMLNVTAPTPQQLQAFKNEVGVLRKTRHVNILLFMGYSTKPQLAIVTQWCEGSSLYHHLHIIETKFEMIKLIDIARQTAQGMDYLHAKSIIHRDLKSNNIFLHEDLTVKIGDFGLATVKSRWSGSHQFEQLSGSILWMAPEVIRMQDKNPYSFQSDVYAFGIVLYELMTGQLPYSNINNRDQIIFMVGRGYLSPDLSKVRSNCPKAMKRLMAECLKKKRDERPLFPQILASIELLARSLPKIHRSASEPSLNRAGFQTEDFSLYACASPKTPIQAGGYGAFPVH
Bromodomain and WD repeat-containing protein 1 (Homo sapiens), sequence (Q9NSI6 whole entry, the tested form may be a part): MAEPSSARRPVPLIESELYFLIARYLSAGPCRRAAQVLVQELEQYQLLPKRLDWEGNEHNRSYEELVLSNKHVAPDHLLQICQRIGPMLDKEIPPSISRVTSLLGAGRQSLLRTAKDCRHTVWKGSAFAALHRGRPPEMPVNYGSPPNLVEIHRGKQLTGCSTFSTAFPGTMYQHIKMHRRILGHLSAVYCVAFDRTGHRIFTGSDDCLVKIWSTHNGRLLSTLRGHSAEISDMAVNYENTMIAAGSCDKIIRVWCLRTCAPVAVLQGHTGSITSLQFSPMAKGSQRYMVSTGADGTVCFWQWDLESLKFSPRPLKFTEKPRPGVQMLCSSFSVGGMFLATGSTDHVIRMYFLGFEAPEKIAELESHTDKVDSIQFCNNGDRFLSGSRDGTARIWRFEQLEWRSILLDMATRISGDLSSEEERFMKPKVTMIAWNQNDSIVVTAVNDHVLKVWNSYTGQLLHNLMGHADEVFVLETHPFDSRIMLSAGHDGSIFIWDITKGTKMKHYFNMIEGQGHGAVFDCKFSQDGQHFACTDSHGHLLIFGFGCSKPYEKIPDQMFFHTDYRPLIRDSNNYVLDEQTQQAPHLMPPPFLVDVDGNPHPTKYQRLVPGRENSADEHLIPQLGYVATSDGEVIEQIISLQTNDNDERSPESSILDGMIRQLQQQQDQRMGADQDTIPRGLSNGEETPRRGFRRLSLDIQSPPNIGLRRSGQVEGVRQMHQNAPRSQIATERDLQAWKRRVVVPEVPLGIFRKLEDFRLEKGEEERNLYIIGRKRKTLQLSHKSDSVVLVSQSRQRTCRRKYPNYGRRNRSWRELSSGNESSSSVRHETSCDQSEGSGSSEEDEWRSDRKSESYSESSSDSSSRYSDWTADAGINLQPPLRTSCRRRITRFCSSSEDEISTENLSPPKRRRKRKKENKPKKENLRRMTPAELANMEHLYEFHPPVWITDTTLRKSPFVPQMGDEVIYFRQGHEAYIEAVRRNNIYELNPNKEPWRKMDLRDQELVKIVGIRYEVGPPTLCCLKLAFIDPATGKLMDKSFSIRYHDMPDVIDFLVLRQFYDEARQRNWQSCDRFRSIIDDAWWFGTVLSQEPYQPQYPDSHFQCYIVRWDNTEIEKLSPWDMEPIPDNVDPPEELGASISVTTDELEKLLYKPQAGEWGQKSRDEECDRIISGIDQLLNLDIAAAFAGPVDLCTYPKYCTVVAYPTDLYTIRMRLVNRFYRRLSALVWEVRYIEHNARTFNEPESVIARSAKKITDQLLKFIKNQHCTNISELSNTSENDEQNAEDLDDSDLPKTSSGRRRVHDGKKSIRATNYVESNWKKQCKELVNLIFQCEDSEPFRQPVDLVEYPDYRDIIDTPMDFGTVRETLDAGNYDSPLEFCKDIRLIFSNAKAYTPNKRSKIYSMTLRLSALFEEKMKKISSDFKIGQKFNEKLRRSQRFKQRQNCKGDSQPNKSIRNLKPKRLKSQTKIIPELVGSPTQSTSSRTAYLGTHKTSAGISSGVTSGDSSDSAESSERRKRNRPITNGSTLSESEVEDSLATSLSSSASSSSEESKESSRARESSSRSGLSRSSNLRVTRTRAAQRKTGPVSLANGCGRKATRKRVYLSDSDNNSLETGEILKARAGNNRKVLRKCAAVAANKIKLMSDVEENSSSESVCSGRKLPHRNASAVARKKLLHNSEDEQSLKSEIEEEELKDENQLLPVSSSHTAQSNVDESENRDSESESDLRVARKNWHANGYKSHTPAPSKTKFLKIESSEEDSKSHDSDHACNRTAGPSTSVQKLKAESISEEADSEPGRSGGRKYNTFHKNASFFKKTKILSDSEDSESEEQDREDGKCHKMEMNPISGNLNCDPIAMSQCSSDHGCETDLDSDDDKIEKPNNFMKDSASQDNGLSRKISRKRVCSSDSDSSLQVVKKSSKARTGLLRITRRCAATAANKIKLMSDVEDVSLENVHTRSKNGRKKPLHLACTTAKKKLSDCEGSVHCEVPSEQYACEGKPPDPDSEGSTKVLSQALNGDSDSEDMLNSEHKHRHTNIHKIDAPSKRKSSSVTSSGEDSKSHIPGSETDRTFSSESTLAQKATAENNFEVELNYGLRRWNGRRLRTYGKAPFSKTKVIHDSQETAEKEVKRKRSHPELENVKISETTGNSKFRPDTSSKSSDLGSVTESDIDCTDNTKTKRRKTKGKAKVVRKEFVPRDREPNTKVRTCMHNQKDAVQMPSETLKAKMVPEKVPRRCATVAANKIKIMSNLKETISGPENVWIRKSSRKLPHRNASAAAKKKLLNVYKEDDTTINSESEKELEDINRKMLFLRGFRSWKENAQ

SMILES: CN1C[C@H](Nc2nc3cc[nH]c3c(=O)n2C)C[C@H](c2ccc3c(c2)OCCO3)C1
- inhibition [1]: inactive
- inhibition [2]: inactive
- logD [3]: 1.9
- inhibition (Homo sapiens [4]): inactive
- inhibition [5]: inactive
- inhibition [6]: inactive
- inhibition [7]: inactive
- inhibition [8]: inactive
- inhibition [9]: inactive
- inhibition [10]: inactive
- inhibition [11]: inactive
- inhibition [12]: inactive
- inhibition [13]: inactive
- inhibition [14]: inactive
- inhibition [15]: inactive
- inhibition [16]: inactive
- inhibition [17]: inactive
- Activity [18]: inactive
- inhibition [19]: inactive
- inhibition [20]: inactive
- inhibition [21]: inactive
- Kd [22]: 917 nM
- inhibition (Homo sapiens [23]): inactive
- inhibition [24]: inactive

Reference: ChEMBL document CHEMBL4350961, “Discovery of Pyrrolo[3,2- d]pyrimidin-4-one Derivatives as a New Class of Potent and Cell-Active Inhibitors of P300/CBP-Associated Factor Bromodomain” (J Med Chem, 2019)
